Key:
[1] = Toxicity in ip dosed Mus musculus Swiss-Webster (mouse) assessed as mortality measured after 24 hr; assay type: organism-based; settings: in vivo
[2] = system: Musca domestica; experiment: Toxicity against SCR-susceptible Musca domestica (house fly) assessed as immobility compound administered by intrathoracic injection 2 hr after piperonyl butoxide treatment measured 4 hr post compound treatment; assay type: functional
Procedure, shortened: (§1)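 Houseflies first received 7.5 μg piperonyl butoxide in 0.5 μL acetone topically on the abdomen. After 2 h they were given the test compound by intrathoracic injection in 1 μL of 50% aqueous ethanol. Flies immobilised at 4 h were scored, and KD50 came from log dose–probit plots. Two independent experiments were run, each with 10 flies per dose and 1.5–2-fold dose spacing.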

[3] = biological target: T1, Ryanodine receptor 1 (Oryctolagus cuniculus, UniProt P11716)
[4] = system: Musca domestica; experiment: Drug metabolism in SCR-susceptible Musca domestica (house fly) assessed as unidentified metabolite intermediate Rf in exctreta at 160 ug/g after 1 hr by TLC method; assay type: ADME, organism-based; settings: in vivo
Procedure, shortened: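 Excreta were extracted with MeOH, then run on TLC on 0.20-mm silica gel in 15% MeOH/CHCl3. Metabolites were detected by liquid scintillation counting.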

[5] = system: Musca domestica; experiment: Drug metabolism in SCR-susceptible Musca domestica (house fly) assessed as unidentified metabolite intermediate Rf in exctreta at 160 ug/g after 4 hr by TLC method; assay type: ADME, organism-based; settings: in vivo
[6] = system: Musca domestica; experiment: Toxicity against SCR-susceptible Musca domestica (house fly) assessed as immobility compound administered by intrathoracic injection measured 4 hr post compound treatment; assay type: functional
Procedure, shortened: (§2)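 Houseflies without piperonyl butoxide pretreatment received ryanoid by intrathoracic injection in 50% aqueous ethanol. Knockdown (immobility) was scored 4 h after treatment, and KD50 came from log dose–probit plots. Two independent experiments were run, each with 10 flies per dose and 1.5–2-fold dose spacing.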

[7] = system: Mus musculus; experiment: Ratio of compound LC50 to ryanodine LC50 for ip dosed Mus musculus Swiss-Webster (mouse) assessed as mortality measured after 24 hr; assay type: ADME, organism-based; settings: in vivo
[8] = system: Musca domestica; experiment: Ratio of compound KD50 to ryanodine KD50 for SCR-susceptible Musca domestica (house fly) assessed as immobility compound administered by intrathoracic injection 2 hr after piperonyl butoxide treatment measured 4 hr post compound treatment; assay type: functional; procedure, shortened: as §1
[9] = biological target: T1, Ryanodine receptor 1; experiment: Ratio of compound IC50 to ryanodine IC50 for Ca2+-ryanodine receptor in Oryctolagus cuniculus (rabbit) skeletal muscle sarcoplasmic reticulum after 80 min by competitive inhibition assay; assay type: ADME
Procedure, shortened: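 Rabbit fast skeletal muscle heavy SR (terminal cisternae) receptor, solubilised with 1 M NaCl, 1 mg CHAPS/mg protein and 40 mM Tris/maleate pH 7.1. […] Incubation was 80 min at 37°C, then GF/C filtration. IC50 came from Hill regression.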

[10] = system: Musca domestica; experiment: Ratio of compound KD50 to ryanodine KD50 for SCR-susceptible Musca domestica (house fly) assessed as immobility compound administered by intrathoracic injection measured 4 hr post compound treatment; assay type: ADME, organism-based; settings: in vivo, other; procedure, shortened: as §2

T1 sequence (P11716 whole entry): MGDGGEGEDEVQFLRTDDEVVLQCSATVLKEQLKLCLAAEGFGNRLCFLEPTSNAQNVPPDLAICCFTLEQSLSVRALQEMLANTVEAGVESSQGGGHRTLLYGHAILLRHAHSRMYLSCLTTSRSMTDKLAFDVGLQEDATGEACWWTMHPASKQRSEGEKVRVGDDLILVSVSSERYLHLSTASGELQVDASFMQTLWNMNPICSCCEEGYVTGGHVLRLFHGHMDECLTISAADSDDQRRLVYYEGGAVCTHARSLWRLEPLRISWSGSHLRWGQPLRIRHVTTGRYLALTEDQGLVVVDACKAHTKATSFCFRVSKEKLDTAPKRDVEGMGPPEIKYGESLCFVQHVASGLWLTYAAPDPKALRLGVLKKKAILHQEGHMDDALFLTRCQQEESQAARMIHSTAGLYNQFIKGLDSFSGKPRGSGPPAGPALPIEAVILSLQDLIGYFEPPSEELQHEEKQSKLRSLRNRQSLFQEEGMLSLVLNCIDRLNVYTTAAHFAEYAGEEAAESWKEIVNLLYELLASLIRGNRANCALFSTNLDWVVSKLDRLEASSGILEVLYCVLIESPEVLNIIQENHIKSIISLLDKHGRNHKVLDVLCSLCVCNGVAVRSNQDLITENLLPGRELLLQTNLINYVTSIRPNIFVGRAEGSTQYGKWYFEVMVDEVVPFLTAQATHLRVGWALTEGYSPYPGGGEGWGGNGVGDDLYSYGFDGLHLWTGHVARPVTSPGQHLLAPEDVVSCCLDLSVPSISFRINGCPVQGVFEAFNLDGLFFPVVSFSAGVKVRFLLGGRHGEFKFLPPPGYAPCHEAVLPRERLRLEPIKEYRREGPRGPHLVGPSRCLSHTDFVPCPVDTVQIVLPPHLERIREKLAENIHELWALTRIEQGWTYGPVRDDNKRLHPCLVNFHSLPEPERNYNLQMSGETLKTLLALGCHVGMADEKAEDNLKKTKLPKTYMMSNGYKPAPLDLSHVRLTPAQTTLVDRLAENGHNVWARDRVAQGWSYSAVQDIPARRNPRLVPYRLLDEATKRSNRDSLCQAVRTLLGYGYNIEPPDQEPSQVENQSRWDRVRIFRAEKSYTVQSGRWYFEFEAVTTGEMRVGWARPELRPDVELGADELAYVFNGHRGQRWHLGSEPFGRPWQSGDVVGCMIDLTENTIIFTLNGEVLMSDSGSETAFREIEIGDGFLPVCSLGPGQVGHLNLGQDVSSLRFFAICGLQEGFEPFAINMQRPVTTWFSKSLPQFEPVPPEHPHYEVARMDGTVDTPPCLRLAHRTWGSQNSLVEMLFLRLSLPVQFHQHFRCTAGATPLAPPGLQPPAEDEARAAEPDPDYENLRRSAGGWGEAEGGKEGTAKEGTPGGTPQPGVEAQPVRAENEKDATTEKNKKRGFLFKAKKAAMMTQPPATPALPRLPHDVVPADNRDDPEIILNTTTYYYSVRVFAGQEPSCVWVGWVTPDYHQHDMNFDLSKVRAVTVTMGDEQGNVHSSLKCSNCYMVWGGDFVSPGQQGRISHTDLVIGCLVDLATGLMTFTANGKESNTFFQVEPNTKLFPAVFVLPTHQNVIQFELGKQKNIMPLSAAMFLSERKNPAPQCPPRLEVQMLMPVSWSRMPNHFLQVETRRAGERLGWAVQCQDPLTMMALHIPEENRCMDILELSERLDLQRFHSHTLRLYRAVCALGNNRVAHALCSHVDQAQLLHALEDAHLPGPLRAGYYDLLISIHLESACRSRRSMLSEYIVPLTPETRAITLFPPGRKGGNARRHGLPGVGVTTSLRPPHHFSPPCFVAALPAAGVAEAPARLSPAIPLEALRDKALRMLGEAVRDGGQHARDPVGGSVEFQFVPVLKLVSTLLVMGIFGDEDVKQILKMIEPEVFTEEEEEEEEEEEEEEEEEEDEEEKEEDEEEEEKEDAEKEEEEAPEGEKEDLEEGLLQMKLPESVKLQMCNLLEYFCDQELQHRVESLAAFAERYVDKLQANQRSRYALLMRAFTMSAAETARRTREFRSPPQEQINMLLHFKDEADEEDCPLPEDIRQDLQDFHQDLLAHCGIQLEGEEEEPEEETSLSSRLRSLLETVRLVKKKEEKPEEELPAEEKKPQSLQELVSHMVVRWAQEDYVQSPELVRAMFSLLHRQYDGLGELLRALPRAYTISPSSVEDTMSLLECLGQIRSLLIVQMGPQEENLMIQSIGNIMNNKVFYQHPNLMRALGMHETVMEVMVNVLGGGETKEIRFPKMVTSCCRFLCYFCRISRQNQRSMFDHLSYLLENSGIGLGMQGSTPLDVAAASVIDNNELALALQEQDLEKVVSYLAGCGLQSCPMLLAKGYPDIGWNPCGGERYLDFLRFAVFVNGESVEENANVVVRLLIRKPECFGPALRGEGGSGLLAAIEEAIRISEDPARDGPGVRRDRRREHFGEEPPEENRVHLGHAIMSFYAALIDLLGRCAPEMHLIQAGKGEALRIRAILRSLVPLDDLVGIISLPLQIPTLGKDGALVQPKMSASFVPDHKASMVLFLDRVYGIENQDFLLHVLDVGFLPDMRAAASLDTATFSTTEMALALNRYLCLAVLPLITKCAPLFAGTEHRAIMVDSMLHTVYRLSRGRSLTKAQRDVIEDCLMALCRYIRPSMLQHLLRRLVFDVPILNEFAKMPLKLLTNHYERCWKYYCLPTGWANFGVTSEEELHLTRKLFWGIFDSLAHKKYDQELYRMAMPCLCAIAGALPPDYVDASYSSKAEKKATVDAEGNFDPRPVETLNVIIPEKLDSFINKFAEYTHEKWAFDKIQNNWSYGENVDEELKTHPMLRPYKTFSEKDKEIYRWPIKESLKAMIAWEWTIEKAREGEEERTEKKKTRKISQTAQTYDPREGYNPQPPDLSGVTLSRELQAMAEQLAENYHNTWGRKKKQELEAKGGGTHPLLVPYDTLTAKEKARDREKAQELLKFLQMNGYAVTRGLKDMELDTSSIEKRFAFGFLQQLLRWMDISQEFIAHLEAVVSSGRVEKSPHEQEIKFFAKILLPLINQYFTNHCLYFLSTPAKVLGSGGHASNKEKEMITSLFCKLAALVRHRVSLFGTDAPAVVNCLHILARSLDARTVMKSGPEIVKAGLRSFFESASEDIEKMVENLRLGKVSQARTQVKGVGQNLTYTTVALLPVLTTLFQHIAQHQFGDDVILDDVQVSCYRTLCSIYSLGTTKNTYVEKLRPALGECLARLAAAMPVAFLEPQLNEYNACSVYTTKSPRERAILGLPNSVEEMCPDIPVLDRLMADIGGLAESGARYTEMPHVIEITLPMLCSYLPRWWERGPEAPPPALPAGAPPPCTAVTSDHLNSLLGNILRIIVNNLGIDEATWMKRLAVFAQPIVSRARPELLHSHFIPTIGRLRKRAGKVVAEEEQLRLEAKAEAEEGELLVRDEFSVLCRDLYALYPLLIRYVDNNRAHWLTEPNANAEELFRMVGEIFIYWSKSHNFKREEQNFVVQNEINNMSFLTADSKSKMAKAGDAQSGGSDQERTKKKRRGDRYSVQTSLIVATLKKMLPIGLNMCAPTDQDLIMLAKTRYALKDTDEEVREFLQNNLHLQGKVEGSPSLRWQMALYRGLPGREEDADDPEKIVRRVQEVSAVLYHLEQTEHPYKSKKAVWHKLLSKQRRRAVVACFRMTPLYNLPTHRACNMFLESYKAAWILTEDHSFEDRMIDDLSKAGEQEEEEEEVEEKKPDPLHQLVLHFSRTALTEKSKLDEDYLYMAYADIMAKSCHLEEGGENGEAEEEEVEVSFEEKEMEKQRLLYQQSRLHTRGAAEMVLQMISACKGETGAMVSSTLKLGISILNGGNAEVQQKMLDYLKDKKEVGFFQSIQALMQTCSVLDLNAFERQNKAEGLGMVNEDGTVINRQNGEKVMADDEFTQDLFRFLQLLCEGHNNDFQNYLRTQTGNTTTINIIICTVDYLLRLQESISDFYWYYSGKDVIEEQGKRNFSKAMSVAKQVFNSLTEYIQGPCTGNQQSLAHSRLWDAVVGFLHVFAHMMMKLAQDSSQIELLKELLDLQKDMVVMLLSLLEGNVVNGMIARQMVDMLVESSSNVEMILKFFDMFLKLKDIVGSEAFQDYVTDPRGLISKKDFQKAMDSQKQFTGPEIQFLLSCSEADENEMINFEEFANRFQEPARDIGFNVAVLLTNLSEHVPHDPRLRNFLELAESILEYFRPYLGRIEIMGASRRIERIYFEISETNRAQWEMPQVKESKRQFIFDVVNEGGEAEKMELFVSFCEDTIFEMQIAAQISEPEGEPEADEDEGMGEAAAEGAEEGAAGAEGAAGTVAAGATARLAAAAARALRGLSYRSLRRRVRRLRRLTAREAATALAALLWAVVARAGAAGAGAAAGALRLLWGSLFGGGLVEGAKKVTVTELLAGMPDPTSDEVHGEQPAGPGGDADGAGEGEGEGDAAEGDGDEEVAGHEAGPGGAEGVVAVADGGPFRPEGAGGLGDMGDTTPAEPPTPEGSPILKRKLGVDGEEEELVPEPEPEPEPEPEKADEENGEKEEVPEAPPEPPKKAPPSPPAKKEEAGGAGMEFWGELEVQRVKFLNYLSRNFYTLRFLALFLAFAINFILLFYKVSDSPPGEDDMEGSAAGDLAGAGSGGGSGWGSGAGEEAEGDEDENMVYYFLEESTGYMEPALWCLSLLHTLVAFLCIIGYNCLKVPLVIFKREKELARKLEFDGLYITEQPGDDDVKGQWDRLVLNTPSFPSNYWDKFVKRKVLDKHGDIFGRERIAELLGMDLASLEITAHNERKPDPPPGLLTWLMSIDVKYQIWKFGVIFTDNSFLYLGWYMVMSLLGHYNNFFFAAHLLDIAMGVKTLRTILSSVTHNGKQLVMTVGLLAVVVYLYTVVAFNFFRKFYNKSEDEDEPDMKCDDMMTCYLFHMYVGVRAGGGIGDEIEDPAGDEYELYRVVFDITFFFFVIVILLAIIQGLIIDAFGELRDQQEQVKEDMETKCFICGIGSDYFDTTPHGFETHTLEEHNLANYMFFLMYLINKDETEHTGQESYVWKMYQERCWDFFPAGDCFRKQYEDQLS

| Structure (SMILES) | LD50 at 24 h [1] [mg/kg] | KD50 [2] [µg/g] | IC50 [3] [µM] | other results |
| --- | --- | --- | --- | --- |
| CO[C@@]12C[C@@]3(C)[C@@]4(O)CC[C@H](C)[C@@H](O)[C@]4(O1)[C@]1(O)[C@@]3(O)[C@H](OC(=O)c3cccn3C)[C@](O)(C(C)C)[C@]21C | 17 | >20 | 0.28 |  |
| CO[C@@]12C[C@@]3(C)[C@@]4(OC)CC[C@H](C)[C@@H](O)[C@]4(O1)[C@]1(O)[C@@]3(O)[C@H](OC(=O)c3cccn3C)[C@](O)(C(C)C)[C@]21C |  | 12 | 1.3 |  |
| CO[C@@]12C[C@@]3(C)[C@@]4(O)CC[C@H](C)[C@@H](O)[C@]4(O1)[C@]1(O)[C@@]3(OC)[C@H](OC(=O)c3cccn3C)[C@](O)(C(C)C)[C@]21C | > 20 | >20 | 4.5 |  |
| CC1=CC[C@]2(O)[C@]3(C)C[C@]4(O)O[C@@]2(C1=O)[C@]1(O)[C@@]3(O)[C@H](OC(=O)c2ccc[nH]2)[C@](O)(C(C)C)[C@@]14C | > 5 |  | 7.3 |  |
| CO[C@@H]1[C@@H](C)CC[C@]2(O)[C@]3(C)C[C@]4(OC)O[C@]12[C@]1(O)[C@@]3(OC)[C@H](OC(=O)c2cccn2C)[C@](O)(C(C)C)[C@]41C | > 20 | >20 | > 10 |  |
| CC(C)[C@@]1(O)[C@@H](OC(=O)c2ccc[nH]2)[C@@]2(O)[C@@]3(C)C[C@]4(O)O[C@@]5([C@H](O)[C@](O)(CO)CC[C@]35O)[C@@]2(O)[C@]14C [9,21-DIHYDROXYRYANODINE] |  | 10 | 4.9 |  |
| CC(C)[C@@]1(O)[C@@H](OC(=O)c2ccc[nH]2)[C@@]2(O)[C@@]3(C)C[C@]4(O)O[C@@]5([C@H](O)C6(CC[C@]35O)CO6)[C@@]2(O)[C@]14C (stereo not given in full) [9,21-EPOXYRYANODINE] | 1.5 | 0.3 | 0.14 |  |
| CC(=O)O[C@@H]1[C@@H](C)CC[C@]2(O)[C@]3(C)C[C@]4(O)O[C@]12[C@]1(O)[C@@]3(O)[C@H](OC(=O)c2ccc[nH]2)[C@](O)(C(C)C)[C@@]14C [10-ACETYLRYANODINE] |  | 0.5 | 0.14 |  |
| CC(C)[C@@]1(O)[C@@H](OC(=O)c2ccc[nH]2)[C@@]2(O)[C@@]3(C)C[C@]4(O)O[C@@]5(C(=O)[C@@H](C)CC[C@]35O)[C@@]2(O)[C@]14C [10-KETORYANODINE] | 0.55 | >20 | 0.1 |  |
| CC(CO)[C@@]1(O)[C@@H](OC(=O)c2ccc[nH]2)[C@@]2(O)[C@@]3(C)C[C@]4(O)O[C@@]5([C@H](O)[C@@H](C)CC[C@]35O)[C@@]2(O)[C@]14C (stereo not given in full) [18-HYDROXYRYANODINE] | 0.9 |  | 0.088 |  |
| CC(C)[C@@]1(O)[C@@H](OC(=O)c2[nH]c(Br)c(Br)c2Br)[C@@]2(O)[C@@]3(C)C[C@]4(O)O[C@@]5([C@H](O)[C@@H](C)CC[C@]35O)[C@@]2(O)[C@]14C [24,25,26-TRIBROMORYANODINE] | > 20 |  | > 10 |  |
| CC1=C(C(C)C)[C@@H](OC(=O)c2ccc[nH]2)[C@@]2(O)[C@@]3(C)CC(=O)O[C@@]4([C@H](O)[C@@H](C)CC[C@]34O)[C@@]12O [ANHYDRORYANODINE] | > 20 |  | > 10 |  |
| C=C1CC[C@]2(O)[C@]3(C)C[C@]4(O)O[C@@]2([C@@H]1O)[C@]1(O)[C@@]3(O)[C@H](OC(=O)c2ccc[nH]2)[C@](O)(C(C)C)[C@@]14C [DEHYDRORYANODINE] | 0.1 | 0.03 | 0.013 |  |
| C=C1CC[C@]2(O)[C@]3(C)C[C@]4(O)O[C@@]2([C@@H]1O)[C@]1(O)[C@@]3(O)[C@H](O)[C@](O)(C(C)C)[C@@]14C [DIDEHYDRORYANODOL] | > 20 | 0.36 | 10 |  |
| CC(C)[C@@]1(O)[C@@H](OC(=O)c2ccc[nH]2)[C@@]2(O)[C@@]3(C)C[C@]4(O)O[C@@]5([C@H](O)[C@H](C)CC[C@]35O)[C@@]2(O)[C@]14C [EPIRYANODINE] | 0.47 |  |  |  |
| CC(C)[C@@]1(O)[C@@H](OC(=O)c2cccn2Cc2ccccc2)[C@@]2(O)[C@@]3(C)C[C@]4(O)O[C@@]5([C@H](O)[C@@H](C)CC[C@]35O)[C@@]2(O)[C@]14C [N-BENZYLRYANODINE] | 6.3 |  | 0.31 |  |
| CCCCn1cccc1C(=O)O[C@H]1[C@@]2(O)[C@@]3(C)C[C@]4(O)O[C@@]5([C@H](O)[C@@H](C)CC[C@]35O)[C@@]2(O)[C@]4(C)[C@@]1(O)C(C)C [N-BUTYLRYANODINE] |  |  | 0.86 |  |
| CC(C)[C@@]1(O)[C@@H](OC(=O)c2cc[nH]c2)[C@@]2(O)[C@]3(C)C[C@@]4(O)O[C@@]5([C@H](O)[C@@H](C)CC[C@]35O)[C@@]2(O)[C@@]41C [RYANODINE] |  |  |  | Drug metabolism [4]: Active; Drug metabolism [5]: Active |
| CC(C)[C@@]1(O)[C@@H](OC(=O)c2ccc[nH]2)[C@@]2(O)[C@@]3(C)C[C@]4(O)O[C@@]5([C@H](O)[C@@H](C)CC[C@]35O)[C@@]2(O)[C@@]14C [RYANODINE] | 0.1 |  |  |  |
| CC(C)[C@@]1(O)[C@@H](O)[C@@]2(O)[C@@]3(C)C[C@]4(O)O[C@@]5([C@H](O)[C@@H](C)CC[C@]35O)[C@@]2(O)[C@]14C [RYANODOL] | > 20 | 0.34 | 35 | KD50 [6]: 1.1 µg/g; Ratio [7]: > 200; Ratio [8]: 3.6; Ratio IC50 [9]: 3500; Ratio [10]: 0.8 |

Source: ChEMBL document CHEMBL3045240 (J Med Chem, 1987)
